Experimental data from ChEMBL document CHEMBL1131742, “Design of scytalone dehydratase inhibitors as rice blast fungicides: derivatives of norephedrine” (Bioorg Med Chem Lett, 1999).
≈ marks a conversion by molar mass, not a printed value.

Assays:
rice = test: Concentration that affords 90% control of blast disease on rice plants in greenhouse assay; format: functional
Outline: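 Foliar greenhouse test on rice plants against blast disease; compounds applied over a range of concentrations, and the concentration giving 90% disease control was derived from the dose-response data.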

Scytalone dehydratase = target: T1, Scytalone dehydratase (Magnaporthe oryzae (strain 70-15 / FGSC 8958) (Rice blast fungus)(Pyricularia oryzae), UniProt P56221); design: species or system Pyricularia grisea
T1 sequence (P56221 whole entry): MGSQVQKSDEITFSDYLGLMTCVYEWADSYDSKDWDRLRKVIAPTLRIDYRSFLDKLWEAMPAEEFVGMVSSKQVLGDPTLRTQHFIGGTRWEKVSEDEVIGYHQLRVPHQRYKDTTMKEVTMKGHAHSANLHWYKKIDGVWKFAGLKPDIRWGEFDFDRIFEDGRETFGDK

CC(C)C(C#N)C(=O)N[C@H](C)COc1cc(F)ccc1F (stereo partly drawn)
ED90 (rice): 10 µg/mL (≈ 33.7 µM)
Ki (Scytalone dehydratase): 0.27 nM

C[C@H](COc1cc(F)ccc1F)NC(=O)C(C#N)C(C)(C)C (stereo partly drawn)
ED90 (rice): 6 µg/mL (≈ 19.3 µM)

C[C@H](COc1cc(F)ccc1F)NC(=O)[C@H](C#N)C(C)(C)C
Ki (Scytalone dehydratase): 0.02 nM

CCC(C#N)C(=O)N[C@H](C)[C@@H](Oc1cc(F)ccc1F)c1ccccc1 (stereo partly drawn)
ED90 (rice): 2 µg/mL (≈ 5.58 µM)
Ki (Scytalone dehydratase): 0.02 nM

CCC(C#N)C(=O)N[C@H](C)[C@@H](Oc1cc(Cl)ccc1C#N)c1ccccc1 (stereo partly drawn)
ED90 (rice): 10 µg/mL (≈ 26.2 µM)
Ki (Scytalone dehydratase): 0.031 nM

CC(C)C(C#N)C(=O)N[C@H](C)[C@@H](Oc1ccccc1C#N)c1ccccc1 (stereo partly drawn)
ED90 (rice): 25 µg/mL (≈ 69.2 µM)
Ki (Scytalone dehydratase): 0.038 nM

CC(C)C(C#N)C(=O)N[C@H](C)[C@@H](Oc1cc(F)ccc1F)c1ccccc1 (stereo partly drawn)
ED90 (rice): 100 µg/mL (≈ 269 µM)
Ki (Scytalone dehydratase): 0.076 nM

C[C@H](COc1cc(F)ccc1F)NC(=O)C(C#N)C1CC1 (stereo partly drawn)
ED90 (rice): 50 µg/mL (≈ 170 µM)
Ki (Scytalone dehydratase): 1.1 nM

CCC(C#N)C(=O)N[C@H](C)[C@@H](Oc1cc(Br)ccc1C#N)c1ccccc1 (stereo partly drawn)
ED90 (rice): 50 µg/mL (≈ 117 µM)
Ki (Scytalone dehydratase): 0.034 nM

CCC(C#N)C(=O)N[C@H](C)COc1cc(F)ccc1F (stereo partly drawn)
ED90 (rice): > 200 µg/mL
Ki (Scytalone dehydratase): 5.5 nM

C[C@@H](NC(=O)C(C#N)C1CC1)[C@@H](Oc1cc(F)ccc1F)c1ccccc1 (stereo partly drawn)
ED90 (rice): 2 µg/mL (≈ 5.4 µM)
Ki (Scytalone dehydratase): 0.014 nM

CC(C)C(C#N)C(=O)N[C@H](C)[C@@H](Oc1cc(F)ccc1C#N)c1ccccc1 (stereo partly drawn)
ED90 (rice): 25 µg/mL (≈ 65.9 µM)
Ki (Scytalone dehydratase): 0.034 nM

C[C@@H](NC(=O)C(C#N)C(C)(C)C)[C@@H](Oc1ccccc1C#N)c1ccccc1 (stereo partly drawn)
ED90 (rice): 200 µg/mL (≈ 533 µM)
Ki (Scytalone dehydratase): 0.14 nM

CCC(C#N)C(=O)N[C@H](C)[C@@H](Oc1cc(F)ccc1C#N)c1ccccc1 (stereo partly drawn)
ED90 (rice): 50 µg/mL (≈ 137 µM)
Ki (Scytalone dehydratase): 0.021 nM

CCC(C#N)C(=O)N[C@H](C)[C@@H](Oc1ccccc1C#N)c1ccccc1 (stereo partly drawn)
ED90 (rice): 10 µg/mL (≈ 28.8 µM)
Ki (Scytalone dehydratase): 0.07 nM
